# Experimental data from different studies.
# Compare with care: the assays were run in different laboratories.
# Technique: broth dilution
SMILES,organism,assay,system,conditions,quantity,value
C[C@@H]1O[C@@H](OC[C@H]2O[C@@H](Oc3c(-c4ccc(O)c(O)c4)oc4cc(O)cc(O)c4c3=O)[C@H](O)[C@@H](O)[C@@H]2O)[C@H](O)[C@H](O)[C@H]1O,Streptococcus sobrinus,microbial killing,,,MBC,400 µg/mL
O=C(Nc1ccc2[nH]ccc2c1)c1ccc(COC(Cn2ccnc2)c2ccc(Cl)cc2Cl)cc1 (centres unmarked),Lodderomyces parapsilosis,microbial growth,,,MIC80,32 µg/mL
O=C(O[C@@H]1O[C@@H]2COC(=O)c3cc(O)c(O)c(O)c3-c3c(cc(O)c(O)c3O)C(=O)O[C@H]([C@H]1O)[C@@H]2O)c1cc(O)c(O)c(O)c1,Streptococcus sobrinus,microbial killing,,,MBC,400 µg/mL
O=C(Nc1ccc2cccnc2c1)c1ccc(COC(Cn2ccnc2)c2ccc(Cl)cc2Cl)cc1 (centres unmarked),Lodderomyces parapsilosis,microbial growth,,,MIC80,2 µg/mL
Oc1cc(O)c2c(c1)O[C@H](c1cc(O)c(O)c(O)c1)[C@@H](O)C2,Streptococcus sobrinus,microbial growth,,24 h,MIC,100 µg/mL
COc1cc(C=O)ccc1OC1=C(Cl)C(=O)c2ccccc2C1=O,Aspergillus niger,microbial growth,,,MIC,12 µg/mL
O=c1oc2c(O)c(O)cc3c(=O)oc4c(O)c(O)cc1c4c23,Streptococcus sobrinus,microbial killing,,,MBC,200 µg/mL
O=C(Nc1ccc2ccccc2c1)c1ccc(COC(Cn2ccnc2)c2ccc(Cl)cc2Cl)cc1 (centres unmarked),Lodderomyces parapsilosis,microbial growth,,,MIC80,32 µg/mL
C/C(=N\C(=O)/N=C(\C)c1c(O)c2ccccc2oc1=O)c1c(O)c2ccccc2oc1=O,Aspergillus niger,microbial growth,,48 h,MIC,125 µg/mL
O=C(Nc1cccc(Cl)c1)c1ccc(COC(Cn2ccnc2)c2ccc(Cl)cc2Cl)cc1 (centres unmarked),Lodderomyces parapsilosis,microbial growth,,,MIC80,0.06 µg/mL
C/C(=N\C(=S)/N=C(\C)c1c(O)c2ccccc2oc1=O)c1c(O)c2ccccc2oc1=O,Aspergillus niger,microbial growth,,48 h,MIC,3.9 µg/mL
CC1CCC(C(C)C)C(OC2=C(Cl)C(=O)c3ccccc3C2=O)C1 (centres unmarked),Aspergillus niger,microbial growth,,,MIC,12 µg/mL
O=C(Nc1ccc(C(F)(F)F)cc1)c1ccc(COC(Cn2ccnc2)c2ccc(Cl)cc2Cl)cc1 (centres unmarked),Lodderomyces parapsilosis,microbial growth,,,MIC80,0.06 µg/mL
O=C1OC[C@H]2OC(O)[C@H](O)[C@@H](O)[C@@H]2OC(=O)c2cc(O)c(O)c(O)c2-c2c(O)c(O)c3oc(=O)c4c(c(O)c(O)c5oc(=O)c2c3c54)-c2c1cc(O)c(O)c2O (mixture of isomers),Streptococcus sobrinus,microbial growth,,24 h,MIC,100 µg/mL
C/C(=N\N=C(/C)c1c(O)c2ccccc2oc1=O)c1c(O)c2ccccc2oc1=O,Aspergillus niger,microbial growth,,48 h,MIC,125 µg/mL
C[C@@H]1O[C@@H]1P(=O)(O)O,Neisseria gonorrhoeae,microbial growth,ATCC49226,,MIC,31.2 µg/mL
C/C(=N\C(=N)/N=C(\C)c1c(O)c2ccccc2oc1=O)c1c(O)c2ccccc2oc1=O,Aspergillus niger,microbial growth,,48 h,MIC,62.5 µg/mL
O=C(Nc1ccc(Br)cc1)c1ccc(COC(Cn2ccnc2)c2ccc(Cl)cc2Cl)cc1 (centres unmarked),Lodderomyces parapsilosis,microbial growth,,,MIC80,0.125 µg/mL
O=C1O[C@H]2[C@@H]3OC(=O)c4cc(O)c(O)c(O)c4-c4c(O)c(O)c5oc(=O)c6c(c(O)c(O)c7oc(=O)c4c5c76)-c4c(cc(O)c(O)c4O)C(=O)OC[C@H]3OC(O)[C@@H]2OC(=O)c2cc(O)c(O)c(O)c2-c2c1cc(O)c(O)c2O (mixture of isomers),Streptococcus sobrinus,microbial killing,,,MBC,200 µg/mL
C/C(=N\c1nc(N)nc(/N=C(\C)c2c(O)c3ccccc3oc2=O)n1)c1c(O)c2ccccc2oc1=O,Aspergillus niger,microbial growth,,48 h,MIC,31.2 µg/mL
